Source: ChEMBL document CHEMBL1155883, “5-Alkyl-6-benzyl-2-(2-oxo-2-phenylethylsulfanyl)pyrimidin-4(3H)-ones, a series of anti-HIV-1 agents of the dihydro-alkoxy-benzyl-oxopyrimidine family with peculiar structure-activity relationship profile” (J Med Chem, 2008)

Columns and labels:
[1] = system: Human immunodeficiency virus 1; experiment: Antiviral activity against HIV1 NL4-3 in human MT4 cells assessed as inhibition of virus-induced cytopathogenicity by MTT assay; assay type: functional, organism-based; details: Human immunodeficiency virus 1, NL4-3, MT4
How it was run: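 MT-4 lymphoid cells infected with wild-type HIV-1 NL4-3 in the presence of a range of compound concentrations. Viable cells were counted by MTT colorimetric read-out at day 5 post-infection. EC50 is the concentration giving 50% protection from virus-induced cytopathic effect. Means ± SD from at least two or three experiments.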

[2] = Cytotoxicity against human MT4 cells by MTT assay; assay type: cell-based
How it was run: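 Mock-infected MT-4 cells were exposed to a range of compound concentrations. Viability was read by MTT at day 5. CC50 is the concentration that kills 50% of uninfected cells. The top concentration was limited by compound precipitation in culture medium. Means ± SD from at least two or three experiments.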

[3] = Selectivity index, ratio of CC50 for human MT4 cells to EC50 for HIV1 NL4-3; assay type: toxicity, cell-based; details: read-out: Ratio CC50/EC50
How it was run: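 Computed as CC50/EC50. CC50 comes from MTT viability of mock-infected MT-4 cells and EC50 from MTT protection of NL4-3-infected MT-4 cells, both read at day 5.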

[4] = system: Human immunodeficiency virus 1; experiment: Antiviral activity against HIV1 isolates with reverse transcriptase K103N mutation in human MT4 cells assessed as inhibition of virus-induced cytopathogenicity by MTT assay; assay type: functional, organism-based; details: Human immunodeficiency virus 1, MT4
How it was run: (§1)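 MT-4 lymphoid cells infected with HIV-1 carrying RT K103N, Y181C or Y188L, in the presence of different drug concentrations. Viable cells counted at day 5 postinfection by MTT colorimetric assay. EC50 is the concentration that inhibits 50% of the HIV-induced cytopathic effect.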

[5] = system: Human immunodeficiency virus 1; experiment: Resistance index, ratio of EC50 for drug-resistant HIV1 isolate with reverse transcriptase K103N mutation to EC50 for wild type HIV1 NL4-3; assay type: functional
How it was run: (§2)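 Fold resistance is the EC50 against the K103N, Y181C or Y188L mutant strain divided by the EC50 against wt NL4-3. Each EC50 is from MT-4 cells infected in the presence of different drug concentrations, with viability read by MTT at day 5 postinfection.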

[6] = system: Human immunodeficiency virus 1; experiment: Antiviral activity against HIV1 isolates with reverse transcriptase Y181C mutation in human MT4 cells assessed as inhibition of virus-induced cytopathogenicity by MTT assay; assay type: functional, organism-based; details: Human immunodeficiency virus 1, MT4; how it was run: as §1
[7] = system: Human immunodeficiency virus 1; experiment: Resistance index, ratio of EC50 for drug-resistant HIV1 isolate with reverse transcriptase Y181C mutation to EC50 for wild type HIV1 NL4-3; assay type: functional; how it was run: as §2
[8] = system: Human immunodeficiency virus 1; experiment: Antiviral activity against HIV1 isolates with reverse transcriptase Y188L mutation in human MT4 cells assessed as inhibition of virus-induced cytopathogenicity by MTT assay; assay type: functional, organism-based; details: Human immunodeficiency virus 1, MT4; how it was run: as §1
[9] = system: Human immunodeficiency virus 1; experiment: Resistance index, ratio of ID50 for reverse transcriptase K103N mutant to IC50 for wild-type HIV1 sreverse transcriptase
How it was run: (§3)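 Recombinant wt and K103N, L100I or Y181I HIV-1 RT (>95% pure), 2-4 nM. RNA-dependent DNA polymerase assay on 0.5 µg poly(rA)/oligo(dT) 10:1 (0.3 µM 3'-OH ends) with 10 µM [3H]-dTTP and 8% final DMSO. Aliquots taken every 2 min. Inhibitor range 0.2-5× ID50, fitted to a noncompetitive model. Fold resistance is mutant ID50 divided by wt ID50.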

[10] = system: Human immunodeficiency virus 1; experiment: Resistance index, ratio of ID50 for reverse transcriptase L100I mutant to IC50 for wild-type HIV1 reverse transcriptase; how it was run: as §3
[11] = molecular target: Human immunodeficiency virus type 1 reverse transcriptase (Human immunodeficiency virus 1) (UniProt Q72547)
[12] = system: Human immunodeficiency virus type 1 reverse transcriptase (Human immunodeficiency virus 1), Q72547 [K103N]
[13] = system: Human immunodeficiency virus type 1 reverse transcriptase (Human immunodeficiency virus 1), Q72547 [Y181I]
[14] = system: Human immunodeficiency virus type 1 reverse transcriptase (Human immunodeficiency virus 1), Q72547 [L100I]
[15] = system: Human immunodeficiency virus 1; experiment: Resistance index, ratio of ID50 for reverse transcriptase Y181I mutant to IC50 for wild-type HIV1 reverse transcriptase; how it was run: as §3

SMILES | EC50 [1] [µM] | CC50 [2] [µM] | selectivity ratio [3] | EC50 [4] [µM] | Ratio EC50 [5] | EC50 [6] [µM] | Ratio EC50 [7] | EC50 [8] [µM] | Ratio [9] | Ratio [10] | ID50 [11] [µM] | ID50 [12] [µM] | ID50 [13] [µM] | ID50 [14] [µM] | Ratio [15]
CC(C)c1c(Cc2c(F)cccc2F)nc(SCC(=O)c2ccccc2)[nH]c1=O | 0.002 | > 60 | > 30000 | 4.46 | 2230 | 0.24 | 120 | > 60 | 198 | 600 | 0.008 | 1.58 | > 40 | 4.8 | 
CCc1c(Cc2c(F)cccc2Cl)nc(SCC(=O)c2ccc(OC)cc2)[nH]c1=O | 0.02 | > 11 | > 550 | 4.16 | 208 | 0.84 | 42 | > 11 |  | 414 | 0.007 | > 40 | > 40 | 2.9 | 
CCC(C)c1c(Cc2c(F)cccc2Cl)nc(SCC(=O)c2ccc(F)cc2)[nH]c1=O (stereo not drawn) | 0.017 | > 54 | > 3180 | > 54 |  | 0.86 | 51 | > 54 |  | 1360 | 0.024 | > 40 | > 40 | 32.7 | 
CCc1c(Cc2c(Cl)cccc2Cl)nc(SCC(=O)c2ccc(OC)cc2)[nH]c1=O | 3.3 | > 54 | > 16 | > 54 |  | 24.1 | 7 | > 54 | 21 | 105 | 0.023 | 0.48 | 0.14 | 2.42 | 6
Cc1c(Cc2c(F)cccc2F)nc(SCC(=O)c2ccccc2)[nH]c1=O | 0.015 | 65 | 4330 | 19 | 1267 | 0.52 | 35 | > 65 | 32 | 38 | 0.33 | 10.4 | 1.68 | 12.7 | 5
CC(C)c1c(Cc2c(F)cccc2F)nc(SCC(=O)c2ccc(F)cc2)[nH]c1=O | 0.005 | > 58 | > 11600 | > 58 |  | 0.18 | 36 | > 58 | 71 | 70 | 0.082 | 5.82 | > 40 | 5.7 | 
Cc1c(Cc2c(F)cccc2Cl)nc(SCC(=O)c2ccccc2)[nH]c1=O | 0.045 | > 12 | > 267 | 9.48 | 211 | 1.68 | 37 | > 12 | 1920 | 275 | 0.012 | 23 | 1.2 | 3.3 | 100
Cc1ccnc2c1NC(=O)c1cccnc1N2C1CC1 [NEVIRAPINE] | 0.13 | > 7 | > 54 | 4.96 | 38 | > 7 |  | > 7 | 17 | 22 |  |  |  |  | 87
Cc1c(Cc2c(F)cccc2Cl)nc(SCC(=O)c2ccc(F)cc2)[nH]c1=O | 0.002 | > 59 | > 29500 | 8.72 | 4360 | 0.28 | 140 | > 59 | 30 | 49 | 0.18 | 5.35 | 0.7 | 8.8 | 4
COc1ccc(CSc2nc(Cc3c(Cl)cccc3Cl)c(C)c(=O)[nH]2)cc1 |  | 32 | 4570 |  | 671 |  |  | > 32 | 25500 |  |  |  |  |  | 37500
Cc1c(Cc2c(F)cccc2F)nc(SCC(=O)c2ccc(F)cc2)[nH]c1=O | 0.025 | > 62 | > 2480 | > 62 |  | 0.35 | 14 | > 62 | 29 | 96 | 0.41 | 12 | 1.71 | 39.2 | 4
O=C(CSc1nc(Cc2c(Cl)cccc2Cl)cc(=O)[nH]1)c1ccc(F)cc1 | 0.78 | > 59 | > 76 | > 59 |  | > 59 |  | > 59 | 46 | 124 | 0.21 | 9.7 | 9.7 | 26.1 | 46
COc1ccc(C(=O)CSc2nc(Cc3c(F)cccc3Cl)c(C)c(=O)[nH]2)cc1 | 0.2 | > 12 | > 60 | > 12 |  | 1.57 | 8 | > 12 | 150 | 1390 | 0.018 | 2.7 | 1.2 | 25 | 67
